# Measurements of several laboratories.
# Compare with care: the assays were run in different laboratories.
# Tspo: Translocator protein (Tspo, Rattus norvegicus, UniProt P16257)
# Melanocortin receptor 4: Melanocortin receptor 4 (Mus musculus, UniProt P56450)
# LDHA: L-lactate dehydrogenase A chain (LDHA, Homo sapiens, UniProt P00338)
SMILES,target,test,endpoint,value
Cc1cnc(-c2ccc(-c3ccc(NC(=O)Nc4c(F)cc(F)cc4F)cc3F)c3c2C(=O)NC3)[nH]1,"High affinity nerve growth factor receptor (NTRK1, Homo sapiens, UniProt P04629)","binding, competition with immobilised ligand",Kd,0.001 µM
O[C@@H]1[C@H](O)[C@@H]2C[C@@H]2[C@H]1n1cnc2c(NCCc3ccccc3)nc(C#Cc3ccccc3)nc21,Tspo,"ligand displacement, radioligand",Ki,> 10 µM
CSCC[C@H](NC(=O)[C@@H](NC(=O)[C@@H](N)Cc1ccc(O)cc1)C(C)C)C(=O)NCC(=O)N[C@@H](Cc1c[nH]cn1)C(=O)N[C@@H](Cc1ccccc1)C(=O)N[C@@H](CCCNC(=N)N)C(=O)N[C@@H](Cc1c[nH]c2ccccc12)C(=O)N[C@@H](CC(=O)O)C(=O)N[C@@H](CCCNC(=N)N)C(=O)O,Melanocortin receptor 4,"reporter gene, agonist",EC50,0.66 µM
CC[C@H](C)[C@H](NC(=O)[C@H](Cc1ccccc1)NC(=O)[C@H](CCC(=O)O)NC(=O)[C@H](CCCCN)NC(=O)[C@H](C)NC(=O)[C@H](C)NC(=O)[C@H](CCC(N)=O)NC(=O)CNC(=O)[C@H](CCC(=O)O)NC(=O)[C@H](CC(C)C)NC(=O)[C@H](Cc1ccc(O)cc1)NC(=O)[C@H](CO)NC(=O)[C@H](CO)NC(=O)[C@@H](NC(=O)[C@H](CC(=O)O)NC(=O)[C@H](CO)NC(=O)[C@@H](NC(=O)[C@H](Cc1ccccc1)NC(=O)[C@@H](NC(=O)CNC(=O)[C@H](CCC(=O)O)NC(=O)[C@H](C)NC(=O)[C@@H](N)Cc1c[nH]cn1)[C@@H](C)O)[C@@H](C)O)C(C)C)C(=O)N[C@@H](C)C(=O)N[C@@H](Cc1c[nH]c2ccccc12)C(=O)N[C@@H](CC(C)C)C(=O)N[C@H](C(=O)N[C@@H](CCCCN)C(=O)NCC(=O)N[C@@H](CCCN=C(N)N)C(=O)NCC(=O)O)C(C)C,"Glucagon-like peptide 2 receptor (GLP2R, Homo sapiens, UniProt O95838)","reporter gene, agonist, luciferase",EC50,> 1 µM
CNC(=O)[C@@]12C[C@@H]1[C@@H](n1cnc3c(NC4CC4c4ccccc4)nc(C#Cc4ccccc4)nc31)[C@H](O)[C@@H]2O (mixture of isomers),Tspo,"ligand displacement, radioligand",Ki,> 10 µM
CSCC[C@H](N)C(=O)NCC(=O)N[C@@H](Cc1c[nH]cn1)C(=O)N[C@@H](Cc1ccccc1)C(=O)N[C@@H](CCCNC(=N)N)C(=O)N[C@@H](Cc1c[nH]c2ccccc12)C(=O)O,Melanocortin receptor 4,"reporter gene, agonist",EC50,41.9 µM
O=C(O)CC(=O)C(=O)O,LDHA,"binding, fluorescence",Kd,642 µM
Cc1nc2ccc(NC(=O)CCNC(=O)CCCc3ccc(CC(C(=O)O)C(=O)O)cc3)cc2s1,LDHA,"binding, SPR",Kd,0.058 µM
CNC(=O)[C@@]12C[C@@H]1[C@@H](n1cnc3c(NCc4cccc(Cl)c4)nc(Cl)nc31)[C@H](O)[C@@H]2O,Tspo,"ligand displacement, radioligand",Ki,> 10 µM
N=C(N)NCCC[C@H](NC(=O)[C@@H](N)CC(=O)O)C(=O)N[C@@H](Cc1ccccc1)C(=O)O,Melanocortin receptor 4,"reporter gene, agonist",EC50,> 100 µM
CNC(=O)[C@@]12C[C@@H]1[C@@H](n1cnc3c(NC)nc(C#Cc4ccccc4)nc31)[C@H](O)[C@@H]2O,Tspo,"ligand displacement, radioligand",Ki,> 10 µM
N=C(N)NCCC[C@H](NC(=O)[C@H](CC(=O)O)NC(=O)[C@H](Cc1c[nH]c2ccccc12)NC(=O)[C@H](CCCNC(=N)N)NC(=O)[C@H](Cc1ccccc1)NC(=O)[C@@H](N)Cc1c[nH]cn1)C(=O)N[C@@H](Cc1ccccc1)C(=O)NCC(=O)O,Melanocortin receptor 4,"reporter gene, agonist",EC50,8.38 µM
O=C(OC[C@H]1OC[C@H](OC(=O)c2cc(O)c(O)c(O)c2)[C@@H](O)[C@@H]1O)c1cc(O)c(O)c(O)c1,"Replicase polyprotein 1ab, main protease (rep, Severe acute respiratory syndrome coronavirus 2, UniProt P0DTD1)","binding, SPR",Kd,1.18 µM
N=C(N)NCCC[C@H](NC(=O)[C@@H](N)CC(=O)O)C(=O)N[C@@H](Cc1ccccc1)C(=O)NCC(=O)O,Melanocortin receptor 4,"reporter gene, agonist",EC50,> 100 µM
O=C(Nc1ccncc1)c1cn(Cc2ccc(Cl)c(Cl)c2)c(=O)c2cnn(C3CCNCC3)c12,"Fascin (FSCN1, Homo sapiens, UniProt Q16658)","binding, ITC",Kd,0.045 µM
